M18AAP inhibitor – blocks P. falciparum M18 aspartyl aminopeptidase | recombinant PfM18AAP, H-Glu-NHMec fluorogenic cleavage | inhibition, % at 7.35 µM | hit rate 1.2% among 290,000 | AID 1822;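 active = inhibition above the campaign mean inhibition over all tested compounds plus 3 SD, cut at about 28% in these data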;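 note: 0% = plate median of test compound wells and 100% = 2 mM ZnCl2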
p97 inhibitor – inhibitors of human p97 ATPase; hit rate 0.42% among 220,000; recombinant p97 ATPase, Kinase-Glo ATP luminescence, 3 h; P55072; inhibition, % at 8 µM; in the data active = inhibition above about 15%;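 note: 0% = DMSO vehicle and 100% = wells lacking enzyme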
Target sequence (P55072 whole entry, looked up): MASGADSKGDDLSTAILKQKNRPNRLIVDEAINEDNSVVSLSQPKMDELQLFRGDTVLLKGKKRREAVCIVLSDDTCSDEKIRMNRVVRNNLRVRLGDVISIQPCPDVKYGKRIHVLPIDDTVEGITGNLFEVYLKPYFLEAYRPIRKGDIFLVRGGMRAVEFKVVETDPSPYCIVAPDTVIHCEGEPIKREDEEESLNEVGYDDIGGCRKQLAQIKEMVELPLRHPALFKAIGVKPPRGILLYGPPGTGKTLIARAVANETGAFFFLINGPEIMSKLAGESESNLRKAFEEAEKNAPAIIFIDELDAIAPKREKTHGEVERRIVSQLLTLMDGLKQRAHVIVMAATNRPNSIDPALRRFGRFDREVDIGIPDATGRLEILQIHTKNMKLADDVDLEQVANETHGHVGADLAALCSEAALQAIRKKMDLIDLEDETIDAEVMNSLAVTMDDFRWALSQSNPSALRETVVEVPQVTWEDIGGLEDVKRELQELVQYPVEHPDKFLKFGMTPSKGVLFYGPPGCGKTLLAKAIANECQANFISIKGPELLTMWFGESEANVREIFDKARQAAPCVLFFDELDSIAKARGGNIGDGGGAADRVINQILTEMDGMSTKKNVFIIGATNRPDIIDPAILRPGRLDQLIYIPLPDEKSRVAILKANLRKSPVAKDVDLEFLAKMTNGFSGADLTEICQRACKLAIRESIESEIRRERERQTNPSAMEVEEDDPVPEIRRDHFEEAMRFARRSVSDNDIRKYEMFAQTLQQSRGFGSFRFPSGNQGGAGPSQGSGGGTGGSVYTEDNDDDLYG
CHOP UPR activ – apoptotic UPR (CHOP) activation. CHO-CHOP luciferase reporter, luminescence; percent of tunicamycin response over DMSO baseline. activation, % at 10 µM. hit rate 0.34% among 330,000. AID 449763;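 active = at 10 µM dose, activation of 40% or more, normalized to positive control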;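 note: 100% = tunicamycin at 10 µg/mL and 0% = DMSO alone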
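Dosing – one dose, 10 µM in 0.5% DMSO · System – CHO-CHOP cells, stable luciferase reporter of PERK-eIF2a-CHOP signalling · Input – 500 cells/well · Control set – tunicamycin 10 µg/mL final as positive, DMSO-only wells as negative · Timing – 6 h compound treatment, 37 °C · Measure – % activation vs tunicamycin · Technique – luminescence read with Steady-Glo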
UPR XBP1 act – activators of adaptive arm of unfolded protein response (XBP1) | CHO-XBP1 luciferase reporter, IRE1-XBP1 UPR activation, luminescence; percent of tunicamycin response, DMSO as zero | activation, % at 20 µM | hit rate 0.33% among 330,000;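 active = versus positive control, 20 µM dose yields 30% or more activation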;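 note: 100% = tunicamycin at 10 µg/mL and 0% = DMSO only wells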
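Signal: luciferase luminescence; Assay system: CHO-XBP1 luciferase reporter cells; Amount: one thousand reporter cells per well; Dosing: 20 µM single concentration, DMSO 1%; Benchmarks: high control tunicamycin 10 µg/mL final, low control DMSO vehicle only; Schedule: 6 h compound exposure at 37 °C, 5% CO2; Evaluation: percent activation relative to tunicamycin reference.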
CHOP inhibitor – CHOP inhibition in unfolded protein response. hit rate 3.8% among 220,000. inhibition, % at 10 µM. CHO-K1 CHOP-promoter luciferase, tunicamycin-induced, 15-18 h;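 active = compounds that reduced the stress-induced luciferase reporter signal by more than about 70% of percent inhibition, limit read from the data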;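 note: 0% = tunicamycin plus vehicle and 100% = wells without tunicamycin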
HCV NS3 hel inh – HCV NS3 helicase inhibition; NS3 helicase DNA unwinding, Cy5 molecular beacon fluorescence; inhibition, % at 10.9 µM; hit rate 0.56% among 290,000;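 active = inhibition above the mean of all tested compounds plus 3 SD, set per campaign, cut at about 35% in these data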;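 note: 0% = DMSO wells and 100% = thioflavine S control wells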
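System: HCV NS3 helicase fragment; control set: DMSO and thioflavine S; technique: Cy5 fluorescence at 0 and 60 min, beacon hairpin quenching; reagent: beacon DNA duplex substrate plus ATP; replicates: singlicate; schedule: 1 h reaction at 25 °C, ATP-initiated; medium: MOPS buffer pH 6.5 with MgCl2, DTT, Tween20, BSA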
Active calls of the source: *; x = no result given. In the library only some 4.5% were active in any assay of this set; here they are far more common.

SMILES	M18AAP inhibitor	p97 inhibitor	CHOP UPR activ	UPR XBP1 act	CHOP inhibitor	HCV NS3 hel inh
O=C(O)C(Cc1ccc(O)cc1)N1C(=O)c2ccccc2C1=O (stereo unspecified)	-2.3	x	-1.1	-4.9	x	13.6
O=C(Nc1ccc(Cl)cc1)Nc1ccc(N2CCOCC2)cc1	0.4	1.6	2.6	5.9	24.0	0.8
O=C1c2ccccc2C(=Nc2ccccc2)C1c1cccc(Br)c1 (stereo unspecified)	-0.1	-0.3	0.1	4.5	72.4*	-3.5
CC(=O)Nc1ccc(S(=O)(=O)NCc2ccc(C)cc2)cc1	4.9	-2.0	-0.8	0.2	75.5*	-3.5
CCN(c1ccccc1)S(=O)(=O)c1cccc(C(=O)NCC2(N(C)C)CCCCC2)c1	x	x	0.1	0.0	x	x
Cc1ccc(C(=O)Nc2cccc(C(F)(F)F)c2)cc1NC(=O)c1cnnc2ccccc12	x	x	1.8	-3.7	89.2*	x
Cc1ccc(C(=O)NCC(=O)N(C)Cc2ccc(Cl)cc2Cl)s1	x	x	-0.4	-2.0	x	x
c1ccc(CNc2nc(-c3ccccc3)nc3ccccc23)cc1	2.8	x	-0.3	0.3	x	-12.8
Cc1ccc2nc(-c3ccc(NC(=O)CN4C(=O)NC(C)(c5ccc(OC(F)F)cc5)C4=O)cc3)sc2c1 (stereo unspecified)	-2.0	5.5	5.3	10.9	76.3*	-12.1
Cc1ccc(S(=O)(=O)N(C)c2ccc(OCC(=O)N3CCCCC3)cc2)cc1	6.7	x	-0.5	-5.0	x	-7.5
CCCCn1c(N)c(N(CC)C(=O)CCNC(=O)NC23CC4CC(CC(C4)C2)C3)c(=O)[nH]c1=O	12.1	x	-1.1	-7.9	x	-0.4
CCCCc1ccc(-n2c(Cc3cccs3)n[nH]c2=S)cc1	6.1	-2.7	-0.2	5.3	76.5*	4.9
CC(=O)NC(=S)NNC(=O)COc1ccc([N+](=O)[O-])cc1	7.8	5.3	-2.1	-1.7	13.9	-1.8
CC(C)=CCC/C(C)=C/C=N/NC(=O)c1cccc([N+](=O)[O-])c1	4.7	3.0	-0.5	-3.8	89.3*	0.8
CCOc1ccc(C(c2c(NC(=O)c3ccccc3)sc(C)c2C)N2CCN(CCO)CC2)cc1 (stereo unspecified)	0.2	-6.3	2.4	2.8	83.4*	-73.9
O=C(C[C@H]1C[C@H](C(=O)N2CCCCC2)[C@@]2(CCc3ccccc3)c3[nH]c4ccc(Cl)cc4c3CCN2C1=O)NCc1ccco1	x	x	17.9	20.4	x	x
COC(=O)C1=C(N)Oc2cc(C)n(CCCn3ccnc3)c(=O)c2C1c1ccc(Cl)cc1 (stereo unspecified)	10.9	3.5	0.2	-6.7	76.9*	-18.9
O=S(=O)(NCCSc1ccc(Cl)cc1)c1ccc(F)cc1	1.1	-2.5	-1.2	0.4	70.7*	-14.5
COc1ccc(-c2noc(CN(C(=O)c3c(-c4ccccc4Cl)noc3C)C(C)C)n2)cc1	-3.2	-7.1	-3.7	-3.6	72.1*	-9.2
COc1cccc(Cn2c(Oc3cccc(C)c3)nc3c2c(=O)n(C)c(=O)n3C)c1	-8.0	-1.0	1.9	2.6	78.7*	2.4
CCOc1ccccc1OCCCC(=O)Nc1cccc(-n2cnnn2)c1C	x	x	0.4	-3.1	x	x
C#CCOCCOCCOCCNc1nc(N2CCN(C(=O)CCCCCCCCCCNC(=O)[C@H]([C@@H](C)CC)n3cc(CCCCCN)nn3)CC2)nc(N2CCN(C(=O)CCCCCCCCCCNC(=O)[C@@H]([C@H](C)CC)n3cc(CCCCCN)nn3)CC2)n1	x	x	8.6	32.0*	x	x
O=S(=O)(NCc1cc(-c2ccc(Cl)cc2)no1)c1ccccc1	3.3	3.7	0.2	-2.8	52.3	4.9
O=C/C(=C\Nc1ccc(Br)cc1)c1nc2ccccc2o1	3.6	3.2	1.6	1.2	74.5*	-0.8
O=c1oc2ccccc2cc1-c1nc2c(s1)CCCC2	4.9	-6.5	-4.4	-3.4	95.7*	3.2
SMILES	M18AAP inhibitor	p97 inhibitor	CHOP UPR activ	UPR XBP1 act	CHOP inhibitor	HCV NS3 hel inh
CSc1nc(C)cc(Oc2ccccc2)n1	-0.6	1.9	-1.1	-3.4	36.7	9.0
CC[C@@H](C)[C@H](CNC)NC[C@@H](Cc1cccc2ccccc12)NCCc1cccc(C(F)(F)F)c1	-0.5	x	34.3	7.6	x	-93.9
COc1cccc(C2Nc3ccccc3NC3=C2C(=O)CC(C)(C)C3)c1 (stereo unspecified)	6.3	x	1.9	-3.2	x	2.4
COC(=O)C1=C(C)N=c2s/c(=C3\C(=O)Nc4ccccc43)c(=O)n2C1c1ccccc1 (stereo unspecified)	-3.9	3.8	1.1	10.2	78.8*	1.9
Cc1ccc(-n2cc(CNCCc3cscn3)c(-c3ccc(F)cc3)n2)cc1	4.1	-1.0	-0.1	-0.3	84.9*	-61.2
COc1ccc(C(C(=O)NC2CCCC2)N(Cc2cccnc2)C(=O)c2snc(C(N)=O)c2N)cc1OC (stereo unspecified)	0.5	x	0.2	-1.0	x	2.6
CCOC(=O)c1nnn(-c2nonc2N)c1CN1CCCCCC1	-1.5	2.8	0.7	-1.4	28.0	-2.5
COc1ccc(NC(=S)NCCCN2CCCC2)cc1Cl	14.6	-2.1	-2.4	-3.8	2.0	10.8
O=C(Nc1cccc([N+](=O)[O-])c1)c1cc2ccccc2cc1O	3.1	11.8	26.1	5.0	85.9*	10.2
Oc1cc2c(cc1O)[C@@H](c1ccccc1)CNCC2	83.0*	8.3	x	x	-8.0	-1.5
CC(C)c1ccc(S(=O)(=O)N2CCN(C(=O)Cc3ccsc3)CC2)cc1	x	x	-1.3	-2.1	x	x
CC1CCCC(C)N1/N=C/C=C/c1ccccc1[N+](=O)[O-] (stereo unspecified)	11.8	5.1	1.5	0.6	70.7*	6.0
Cc1ccc(CNC(=O)Nc2ccc(F)cc2F)n1C	30.3*	x	x	x	x	-1.7
CNS(=O)(=O)c1cccc(C(=O)OCc2cc(Cl)cc3c2OCOC3)c1	3.3	0.4	1.4	0.0	74.8*	-13.9
O=C(c1ccccc1)c1cc(-c2ccccc2)on1	4.3	-3.7	-6.7	-11.0	92.6*	-4.3
CN(C)c1ccc(NC2=C(Cl)C(=O)c3ccccc3C2=O)cc1	-15.1	-5.5	25.6	0.0	94.8*	-18.8
CCC(C)Oc1cc(-c2ccnc(Nc3cccc(Cl)c3)n2)ccn1 (stereo unspecified)	x	x	-2.3	-6.2	93.0*	x
CSc1ccc(/C=N/NC(=O)c2ccc(-n3cnnn3)cc2)cc1	x	x	-0.4	0.0	x	x
COc1ccc(S(=O)(=O)N2CCN(CC(=O)NC3CCCC3)CC2)cc1	-0.5	x	-3.0	-1.8	x	17.5

Assay outcomes as filed in PubChem BioAssay.
